Source: PubChem BioAssay (several laboratories)
Hsp70 act = Hsp70 transcriptional activation, primary screen; activation, % at 10 µM; 200,000 compounds, 0.04% hits; HeLa Hsp70 promoter luciferase reporter, luminescence; scaled: vehicle 0, proteasome-inhibitor control 100%;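 active means activation above the mean across all tested compounds plus 3 SD, cutoff set per campaign, cut at about 5.5% in these data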;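 further: 100% = MG132 at 30 µM as the positive control and 0% = DMSO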
Insulin prom inh = TRM-6 insulin promoter activity inhibition | TRM-6 cells (human fetal islet line), insulin promoter-eGFP reporter, imaging; reporter expression induced with tamoxifen | inhibition, % at 2 µM | 130,000 compounds, 0.9% hits | AID 1273;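 active means inhibition above the mean plus 3 SD, with well images judged a real hit on visual review, cut at about 60% in these data, passing the limit was not always enough; inconclusive means inhibition over the cutoff but images rejected on review; inactive means inhibition not above the cutoff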
RBBP9 inh = blocks human serine hydrolase RBBP9. AID 1515. 220,000 compounds, 0.2% hits. O75884. recombinant RBBP9, FP-Rh probe fluorescence polarization. inhibition, % at 7.94 µM;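 active means inhibition above the campaign mean of all tested compounds plus 3 SD, cut at about 14% in these data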;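 further: plate controls were DMSO wells with RBBP9 for no effect and wells lacking RBBP9 protein for full effect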
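System: RBBP9 protein / Buffer or medium: Tris/NaCl buffer pH 8.0 with 0.1% Pluronic / Probe or stimulus: Serine-hydrolase probe FP-Rh, 375 nM pre-mixing / Dosing: 7.94 µM single dose, 0.794% DMSO / Times: enzyme-compound preincubation 30 min, then probe labeling 45 min, 25 °C / Technique: fluorescence polarization (mP), excitation 525 nm, emission 598 nm / Replication: singlicate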
MDM2 E3 inh = Mdm2 E3 ligase (human) inhibition | cell-based MDM2 ubiquitination luciferase reporter, 2 h; 0 = plate control, 100 = twice control, blank-subtracted | signal enhancement, % at 5 µM | 210,000 compounds, 0.11% hits | AID 1230;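 active means signal enhancement of 30% or more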;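 further: luminescence tracks abundance of the self-degrading MDM2-luciferase fusion protein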
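Assay system: stable mammalian line carrying autodegrading MDM2–luciferase fusion reporter; amount: 2000 cells seeded into each well; buffer or medium: DMEM; benchmarks: plate control and blank wells; signal: luciferase luminescence; timing: 2 h compound exposure at 37 °C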
Wee1 degr inh = human Wee1 degradation inhibition, primary screen; reporter increase, % at 5 µM; 220,000 compounds, 1.2% hits; P30291; AID 1321; HeLa Luc-Wee1K328M stability, luciferase luminescence; 100% = proteasome inhibitor MG132 effect;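 active means activation above the mean of all tested compounds plus 3 SD, set per screening run, cut at about 8.8% in these data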;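 further: cells exposed to compound for 20 h before luminescence read; 0% = DMSO alone and 100% = MG132 at 30 µM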
Target sequence (P30291 whole entry K328M): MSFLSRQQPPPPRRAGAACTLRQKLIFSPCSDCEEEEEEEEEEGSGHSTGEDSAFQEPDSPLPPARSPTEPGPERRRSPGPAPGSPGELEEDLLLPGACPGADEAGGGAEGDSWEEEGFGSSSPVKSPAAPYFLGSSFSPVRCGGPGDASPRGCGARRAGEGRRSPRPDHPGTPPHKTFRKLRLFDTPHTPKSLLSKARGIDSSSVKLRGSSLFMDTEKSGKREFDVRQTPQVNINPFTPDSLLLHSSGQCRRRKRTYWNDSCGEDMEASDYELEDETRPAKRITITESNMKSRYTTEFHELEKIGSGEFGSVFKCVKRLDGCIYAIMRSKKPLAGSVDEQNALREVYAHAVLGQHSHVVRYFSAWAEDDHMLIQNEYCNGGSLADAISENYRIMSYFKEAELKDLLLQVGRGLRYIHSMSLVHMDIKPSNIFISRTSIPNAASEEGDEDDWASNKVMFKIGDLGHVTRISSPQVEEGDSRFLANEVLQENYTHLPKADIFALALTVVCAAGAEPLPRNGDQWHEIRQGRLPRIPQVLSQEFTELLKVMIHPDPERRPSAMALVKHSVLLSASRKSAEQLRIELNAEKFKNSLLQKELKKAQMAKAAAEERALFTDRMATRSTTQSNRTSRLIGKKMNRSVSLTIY
Insulin prom up = MIN6 insulin promoter up-regulation. 190,000 compounds, 0.3% hits. MIN6 insulin promoter-GFP reporter, high-content imaging; stronger effect = higher value. z-score at 5 µM;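 active means z-score above 3 at 5 µM with at least 500 cells counted in the well; inconclusive means wells under 500 cells, flagged as cytotoxic or low count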
Wee1 stab conf = human Wee1 degradation inhibition, confirmation; shares compounds with Wee1 degr inh; HeLa Luc-Wee1K328M degradation, luminescence; vehicle 0%, proteasome-blocked wells 100%; activation, % at 5 µM; 1,100 compounds, 4% hits; AID 1410; in the data active means activation above about 8.9%
RBBP9 inh conf = confirmation of human RBBP9 inhibitors; 410 compounds, 36% hits; recombinant RBBP9, FP-Rh probe fluorescence polarization; inhibition, % at 7.94 µM; shares compounds with RBBP9 inh;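 active means inhibition above the hit cutoff derived for the primary screen, cut at about 15% in these data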;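 further: 0% = RBBP9 with DMSO and 100% = wells lacking RBBP9 protein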
Active calls of the source: *; ? = inconclusive; . = no result given. Hits are enriched below; roughly 2.2% of the tested compounds scored in any of these assays.

SMILES	Hsp70 act	Insulin prom inh	RBBP9 inh	MDM2 E3 inh	Wee1 degr inh	Insulin prom up	Wee1 stab conf	others
CN1CCC2(CC1)C(C#N)=C(N)NC(S)=C2C#N	0	.	-4	-24	-2	0.39	.
O=c1[nH]c(=O)n(Cc2ccco2)c(O)c1C=NC1CC1	0	46	-3	-27	-2	.	.
Cc1ccc(-n2c(/C=C/c3ccc4c(c3)OCO4)nc3ccccc3c2=O)cc1	0	-3	1	-14	11*	-0.58	1
CC(C)N(Cc1ccco1)/N=C/c1c(O)n(Cc2ccccc2)c(=O)[nH]c1=O	.	.	19*	-17	3	0.25	.	RBBP9 inh conf=7
CCOC(=O)c1c(C)n(C(C)C)c2ccc(OC(=O)c3ccc(N4C(=O)CCC4=O)cc3)cc12	0	.	-13	-5	-1	-0.66	.
O=c1[nH]c(=O)n(Cc2ccccc2)c(O)c1/C=N/NCCO	.	.	-12	1	2	-0.38	.
O=c1c2ccccc2nc(/C=C/c2ccc(O)cc2)n1-c1cccc(O)c1	0	.	-8	-4	12*	0.65	0
Clc1ccc(C(c2ccccc2)c2ncc[nH]2)cc1 (centres undefined)	0	-19	-2	-5	0	0.13	.
CCC(C)n1c(O)c(C=NC(C)c2ccccc2)c(=O)[nH]c1=S (centres undefined)	.	.	16*	-25	4	1.7	.	RBBP9 inh conf=2
CCN1/C(=C\C=C\C2=[N+](CC)c3ccccc3C2(C)C)C(C)(C)c2ccccc21	0	-257	100*	-62	-2	?	.	RBBP9 inh conf=-50
COC(=O)C1=C(N)Oc2c(c(=O)oc3ccccc23)C1c1cccnc1 (centres undefined)	0	43	3	-8	1	-0.83	.
CSc1nc(N2CCN(C)CC2)c2ccccc2n1	0	.	-5	-17	15*	-0.23	3
CC1CC(OC(=O)c2ccccc2)CC(C)N1C (centres undefined)	0	-4	7	30	3	0.59	.
CC(C)n1c(O)c(C=NCc2ccccc2)c(=O)[nH]c1=S	.	.	-3	-11	-2	-0.13	.
CC(C)N1CCN(c2ccc(O)cc2)CC1	0	44	15*	-12	5	-0.13	.	RBBP9 inh conf=-1
CCOC(=O)C1CCCN(c2ccc([N+](=O)[O-])c3nonc23)C1 (centres undefined)	0	.	19*	13	2	2.6	.	RBBP9 inh conf=31*
CC/C(=N\NC(=O)Nc1ccccc1)c1c(O)n(Cc2ccccc2)c(=O)[nH]c1=O	.	.	-1	-10	0	0.17	.
C=CCn1c(O)c(C(C)=NCCN2CCN(C(=S)NC)CC2)c(=O)[nH]c1=O	.	.	-9	-2	-1	0.84	.
O=C(C(=O)N1CCOCC1)c1cn(Cc2ccccc2Cl)c2ccccc12	0	.	-7	-28	1	0.07	.
CCN1CCN(c2nc3ccccc3s2)CC1	0	12	-2	-15	15*	-0.29	6
O=C(C(=O)N1CCOCC1)c1cn(Cc2ccc(F)cc2)c2ccccc12	.	.	-6	.	12*	0.14	-2
O=P(c1ccccc1)(c1nc2ccccc2s1)N1CCOCC1 (centres undefined)	0	-62	-5	-11	2	.	.
CN1C2CCC1CC(OC(=O)c1ccc([N+](=O)[O-])cc1)C2 (centres undefined)	0	6	4	-8	13*	0.23	0
